Key:
[1] = target: T1, ABCG2 (Homo sapiens, UniProt Q9UNQ0); assay: Inhibition of ABCG2 (unknown origin) transfected in HEK293 cells assessed as inhibition of mitoxantrone efflux at 5 uM after 30 mins by flow cytometry relative to control; type: cell-based; details: HEK293 cells transfected with ABCG2, probe mitoxantrone
T1 sequence (Q9UNQ0 whole entry): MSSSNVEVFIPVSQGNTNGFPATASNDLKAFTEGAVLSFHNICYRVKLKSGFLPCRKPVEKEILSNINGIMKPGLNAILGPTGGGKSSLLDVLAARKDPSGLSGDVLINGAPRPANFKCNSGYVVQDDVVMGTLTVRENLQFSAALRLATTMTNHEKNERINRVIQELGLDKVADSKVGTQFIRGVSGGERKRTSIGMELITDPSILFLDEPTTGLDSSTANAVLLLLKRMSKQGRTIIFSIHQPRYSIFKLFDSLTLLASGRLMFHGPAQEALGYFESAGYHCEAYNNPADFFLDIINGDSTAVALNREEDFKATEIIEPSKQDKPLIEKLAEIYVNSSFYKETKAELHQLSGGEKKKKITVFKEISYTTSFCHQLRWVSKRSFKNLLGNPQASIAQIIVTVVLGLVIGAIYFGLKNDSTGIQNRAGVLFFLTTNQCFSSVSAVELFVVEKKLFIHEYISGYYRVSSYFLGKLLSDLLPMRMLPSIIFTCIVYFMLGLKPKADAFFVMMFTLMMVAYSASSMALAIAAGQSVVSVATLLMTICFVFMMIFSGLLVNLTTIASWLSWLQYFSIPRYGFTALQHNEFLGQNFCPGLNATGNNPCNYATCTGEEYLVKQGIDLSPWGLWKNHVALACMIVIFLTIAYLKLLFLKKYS
Procedure, shortened: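 HEK293-ABCG2 cells (1.5 × 10⁵/well, grown 48 h) exposed to 5 μM mitoxantrone for 30 min at 37 °C with compound (increasing concentrations up to 10 μM); washed, trypsinized, FL4 flow cytometry, ≥10 000 events.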

[2] = target: T2, Broad substrate specificity ATP-binding cassette transporter ABCG2 (Homo sapiens, UniProt Q9UNQ0); assay: Inhibition of ABCG2 (unknown origin) transfected in HEK293 cells assessed as inhibition of mitoxantrone efflux after 30 mins by flow cytometry relative to control; type: cell-based
T2 sequence (Q9UNQ0 whole entry): T1 sequence (Q9UNQ0 whole entry)

[3] = target: T2, Broad substrate specificity ATP-binding cassette transporter ABCG2; assay: Inhibition of ABCG2 (unknown origin) transfected in HEK293 cells assessed as inhibition of mitoxantrone efflux at 5 uM after 30 mins in presence of 0.1 uM (2E,2'E)-1,1'-(1,4-Phenylene)bis(3-(2,6-dimethoxyphenyl)-prop-2-en-1-one) by flow cytometry; type: cell-based
[4] = target: T2, Broad substrate specificity ATP-binding cassette transporter ABCG2; assay: Inhibition of human ABCG2 transfected in Sf9 insect cells assessed as inhibition of basal ATPase activity in absence of substrate drug after 30 mins by colorimetry; details: sf9, 0.5 h
Procedure, shortened: (§1)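 Cholesterol-loaded membranes from Sf9 cells overexpressing human ABCG2 (0.5 mg/mL; 10 μg/sample) in 50 mM Tris-HCl, 50 mM NaCl, pH 8.0, with or without 0.33 mM orthovanadate, no transport substrate; started with 3.9 mM ATP-Mg, 30 min at 37 °C; stopped with SDS; phosphate released read with molybdate/ascorbic acid at 880 nm; vanadate-sensitive basal activity taken as 100%.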

[5] = test system: HEK293; assay: Cytotoxicity against HEK293 cells after 72 hrs by MTT assay; type: cell-based; details: Homo sapiens, HEK293, 72 h
Procedure, shortened: (§2)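 HEK293-ABCG2 and vector-control HEK293-pcDNA3.1 cells were seeded at 1 × 10⁴/well and grown 24 h, then exposed 72 h to mitoxantrone (0–25 nM). ABCG2 cells were also given bis-chalcone at 0.1 or 0.5 μM. MTT was added for 4 h, formazan dissolved in DMSO/ethanol (1:1) and read at 570 nm. IC50 = mitoxantrone concentration giving 50% survival.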

[6] = test system: HEK293; assay: Cytotoxicity against HEK293 cells overexpressing ABCG2 after 72 hrs by MTT assay; type: ADME, cell-based; details: Homo sapiens, HEK293, 72 h; procedure, shortened: as §2
[7] = test system: HEK293; assay: Cytotoxicity against HEK293 cells overexpressing ABCG2 at 0.5 uM after 72 hrs by MTT assay; type: ADME, cell-based; details: human, hek293, 72 h; procedure, shortened: as §2
[8] = target: T3, ABCG2 ATPase (Homo sapiens, UniProt Q9UNQ0); assay: Activation of human ABCG2 transfected in Sf9 insect cells assessed as stimulation of basal ATPase activity in absence of substrate drug after 30 mins by colorimetry; details: Sf9 insect cells transfected with human ABCG2, read-out: FC; procedure, shortened: as §1
T3 sequence (Q9UNQ0 whole entry): T1 sequence (Q9UNQ0 whole entry)

[9] = target: T2, Broad substrate specificity ATP-binding cassette transporter ABCG2; assay: Inhibition of ABCG2 (unknown origin)-mediated mitoxantrone efflux transfected in HEK293 cells assessed as potentiation of mitoxantrone-induced cytotoxicity at 0.5 uM after 72 hrs by MTT assay; type: cell-based; details: hek293, 72 h; procedure, shortened: as §2
[10] = test system: ATP-binding cassette sub-family G member 2 (Homo sapiens); assay: Inhibition of ABCG2-mediated mitoxantrone efflux in mitoxantrone-selected human PANC1 cells overexpressing ABCG2; details: PANC-1
[11] = target: T3, ABCG2 ATPase; assay: (§3) Inhibition of human ABCG2 ATPase activity transfected in Sf9 insect cells using quercetin as substrate after 30 mins by colorimetry relative to control; details: human, Sf9 insect cells transfected with human ABCG2, probe quercetin; read-out: Imax
Procedure, shortened: (§4)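 Vanadate-sensitive ATPase of cholesterol-loaded human ABCG2 Sf9 membranes (0.5 mg/mL; 10 μg/sample), 50 mM Tris-HCl/50 mM NaCl pH 8.0, with 2 μM quercetin. ATP-Mg 3.9 mM, 30 min, 37 °C. Phosphate measured colorimetrically at 880 nm. Coupled activity = total minus basal, taken as 100%. IC50 is the concentration giving 50% inhibition.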

[12] = target: T2, Broad substrate specificity ATP-binding cassette transporter ABCG2; assay: as §3; procedure, shortened: as §4
[13] = target: ATP-dependent translocase ABCB1 (Homo sapiens, UniProt P08183); assay: Inhibition of ABCB1 (unknown origin) transfected in mouse NIH/3T3 cells assessed as inhibition of mitoxantrone efflux up to 10 uM after 30 mins by flow cytometry relative to control; type: cell-based; details: nih/3t3, 0.5 h
Chain of ATP-dependent translocase ABCB1 (P08183 whole entry): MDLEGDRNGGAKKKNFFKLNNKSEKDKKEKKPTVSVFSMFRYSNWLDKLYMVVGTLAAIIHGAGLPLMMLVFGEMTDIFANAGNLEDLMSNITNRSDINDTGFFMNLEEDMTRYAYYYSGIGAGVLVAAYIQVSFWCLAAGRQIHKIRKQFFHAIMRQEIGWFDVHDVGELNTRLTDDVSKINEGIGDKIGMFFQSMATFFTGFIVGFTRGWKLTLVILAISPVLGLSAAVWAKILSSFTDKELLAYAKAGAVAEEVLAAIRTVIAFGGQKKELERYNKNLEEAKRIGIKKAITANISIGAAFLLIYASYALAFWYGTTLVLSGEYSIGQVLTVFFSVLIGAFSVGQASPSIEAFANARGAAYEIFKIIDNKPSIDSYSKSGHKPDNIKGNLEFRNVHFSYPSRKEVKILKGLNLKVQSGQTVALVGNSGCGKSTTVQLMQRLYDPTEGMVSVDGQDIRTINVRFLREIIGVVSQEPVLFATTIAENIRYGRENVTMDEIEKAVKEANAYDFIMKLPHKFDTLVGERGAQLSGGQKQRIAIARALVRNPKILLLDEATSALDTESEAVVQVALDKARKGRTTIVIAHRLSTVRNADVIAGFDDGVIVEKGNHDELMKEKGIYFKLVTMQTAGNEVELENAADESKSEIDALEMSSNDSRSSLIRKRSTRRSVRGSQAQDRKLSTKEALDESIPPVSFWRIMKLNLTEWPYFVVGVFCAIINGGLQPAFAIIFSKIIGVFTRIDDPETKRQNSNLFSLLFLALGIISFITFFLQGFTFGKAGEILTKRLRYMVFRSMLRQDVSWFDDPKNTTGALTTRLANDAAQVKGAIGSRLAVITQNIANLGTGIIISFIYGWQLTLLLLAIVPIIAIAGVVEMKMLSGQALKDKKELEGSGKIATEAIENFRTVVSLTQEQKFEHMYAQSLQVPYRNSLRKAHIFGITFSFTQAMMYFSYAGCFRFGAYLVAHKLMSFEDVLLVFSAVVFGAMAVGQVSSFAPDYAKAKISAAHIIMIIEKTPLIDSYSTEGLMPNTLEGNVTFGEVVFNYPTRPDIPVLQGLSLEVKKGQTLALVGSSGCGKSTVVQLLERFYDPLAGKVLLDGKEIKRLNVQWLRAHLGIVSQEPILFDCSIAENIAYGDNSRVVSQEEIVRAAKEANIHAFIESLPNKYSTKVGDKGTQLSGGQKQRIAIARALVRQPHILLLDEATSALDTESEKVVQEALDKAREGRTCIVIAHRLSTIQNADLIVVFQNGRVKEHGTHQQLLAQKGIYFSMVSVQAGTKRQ
Procedure, shortened: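 NIH-3T3-ABCB1 cells (1.5 × 10⁵/well, 48 h, kept in 60 ng/mL colchicine) were given 5 μM mitoxantrone for 30 min at 37 °C with bis-chalcone at 1 or 10 μM. Fluorescence was read by FL4 flow cytometry, ≥10 000 events. Inhibition was expressed relative to parental NIH-3T3 cells, whose maximal accumulation was taken as complete inhibition.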

[14] = target: Multidrug resistance-associated protein 1 (Homo sapiens, UniProt P33527); assay: Inhibition of ABCC1 (unknown origin) transfected in HEK293 cells assessed as inhibition of calcein-AM efflux up to 10 uM after 30 mins by flow cytometry relative to control; type: cell-based; details: hek293, 0.5 h
Chain of Multidrug resistance-associated protein 1 (P33527 whole entry): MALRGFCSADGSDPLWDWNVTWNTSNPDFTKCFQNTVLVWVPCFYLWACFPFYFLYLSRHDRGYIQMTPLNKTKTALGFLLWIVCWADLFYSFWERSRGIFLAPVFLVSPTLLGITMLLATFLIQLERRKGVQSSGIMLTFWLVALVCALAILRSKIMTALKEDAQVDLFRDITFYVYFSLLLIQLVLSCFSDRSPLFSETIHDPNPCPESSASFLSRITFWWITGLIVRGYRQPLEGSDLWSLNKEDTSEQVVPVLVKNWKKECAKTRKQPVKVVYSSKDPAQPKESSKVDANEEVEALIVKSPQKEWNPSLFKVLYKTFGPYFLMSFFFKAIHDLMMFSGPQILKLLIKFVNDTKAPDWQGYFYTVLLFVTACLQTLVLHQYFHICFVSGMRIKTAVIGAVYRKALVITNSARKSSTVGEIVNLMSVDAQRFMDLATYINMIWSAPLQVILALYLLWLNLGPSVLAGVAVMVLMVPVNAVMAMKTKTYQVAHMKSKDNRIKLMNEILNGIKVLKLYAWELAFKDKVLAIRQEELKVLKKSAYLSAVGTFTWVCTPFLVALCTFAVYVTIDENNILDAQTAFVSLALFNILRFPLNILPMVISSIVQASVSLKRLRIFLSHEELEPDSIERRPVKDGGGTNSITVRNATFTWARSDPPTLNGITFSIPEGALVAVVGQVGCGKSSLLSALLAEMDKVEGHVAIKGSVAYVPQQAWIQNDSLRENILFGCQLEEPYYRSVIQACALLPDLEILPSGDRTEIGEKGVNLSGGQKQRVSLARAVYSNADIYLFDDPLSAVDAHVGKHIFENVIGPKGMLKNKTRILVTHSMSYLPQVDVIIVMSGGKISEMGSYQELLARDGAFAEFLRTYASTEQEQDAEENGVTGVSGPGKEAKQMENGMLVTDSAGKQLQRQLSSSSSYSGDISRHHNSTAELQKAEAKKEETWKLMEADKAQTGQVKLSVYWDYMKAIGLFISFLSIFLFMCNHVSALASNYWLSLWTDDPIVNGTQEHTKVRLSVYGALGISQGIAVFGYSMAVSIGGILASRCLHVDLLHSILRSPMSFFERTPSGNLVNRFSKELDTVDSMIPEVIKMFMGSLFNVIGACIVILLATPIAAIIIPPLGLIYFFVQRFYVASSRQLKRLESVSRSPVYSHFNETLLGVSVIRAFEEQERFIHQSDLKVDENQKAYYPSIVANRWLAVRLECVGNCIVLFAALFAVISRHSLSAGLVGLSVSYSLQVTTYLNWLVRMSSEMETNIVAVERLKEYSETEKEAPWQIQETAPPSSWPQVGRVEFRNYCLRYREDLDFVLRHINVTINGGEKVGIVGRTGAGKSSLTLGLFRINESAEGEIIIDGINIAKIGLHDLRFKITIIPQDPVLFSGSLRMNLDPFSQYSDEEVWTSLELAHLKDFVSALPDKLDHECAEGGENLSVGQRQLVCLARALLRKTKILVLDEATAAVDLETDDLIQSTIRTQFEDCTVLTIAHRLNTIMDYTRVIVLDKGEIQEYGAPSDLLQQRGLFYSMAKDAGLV
Procedure, shortened: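 HEK293-ABCC1 cells (2 × 10⁵/well, kept in 200 μg/mL hygromycin B) were exposed to 0.2 μM calcein-AM for 30 min at 37 °C with bis-chalcone at 1 or 10 μM. Calcein was read by FL1 flow cytometry, ≥10 000 events. Inhibition was expressed relative to HEK293/pcDNA5 cells, whose maximal accumulation equals complete inhibition.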

Compound: COc1cc(OC)c(/C=C/C(=O)c2ccc(C(=O)/C=C/c3c(OC)cc(OC)cc3OC)cc2)c(OC)c1
- inhibition at 0.5 h, 5 µM [1]: 92%
- EC50 [2]: 400 nM

Compound: COc1ccc(/C=C/C(=O)c2ccc(C(=O)/C=C/c3ccc(OC)c(OC)c3)cc2)cc1OC
- inhibition at 0.5 h, 5 µM [1]: 63%
- EC50 [2]: 2100 nM

Compound: COc1cccc(C(=O)/C=C/c2ccc(/C=C/C(=O)c3cccc(OC)c3)cc2)c1
- inhibition at 0.5 h, 5 µM [1]: 73%
- EC50 [2]: 2300 nM

Compound: COc1cc(/C=C/C(=O)c2ccc(C(=O)/C=C/c3cc(OC)c(OC)c(OC)c3)cc2)cc(OC)c1OC
- inhibition at 0.5 h, 5 µM [1]: 43%

Compound: COc1cc(C(=O)/C=C/c2ccc(/C=C/C(=O)c3cc(OC)c(OC)c(OC)c3)cc2)cc(OC)c1OC
- inhibition at 0.5 h, 5 µM [1]: 73%
- EC50 [2]: 1100 nM

Compound: COc1ccc(C(=O)/C=C/c2ccc(/C=C/C(=O)c3ccc(OC)cc3OC)cc2)c(OC)c1
- inhibition at 0.5 h, 5 µM [1]: 86%
- EC50 [2]: 900 nM

Compound: O=C(/C=C/c1ccc(/C=C/C(=O)c2ccccc2)cc1)c1ccccc1
- inhibition at 0.5 h, 5 µM [1]: 25%

Compound: COc1ccc(OC)c(C(=O)/C=C/c2ccc(/C=C/C(=O)c3cc(OC)ccc3OC)cc2)c1
- inhibition at 0.5 h, 5 µM [1]: 74%
- EC50 [2]: 1300 nM

Compound: O=C(/C=C/c1ccc(/C=C/C(=O)c2ccc3c(c2)OCO3)cc1)c1ccc2c(c1)OCO2
- inhibition at 0.5 h, 5 µM [1]: 19%

Compound: COc1ccc(C(=O)/C=C/c2ccc(/C=C/C(=O)c3ccc(OC)cc3)cc2)cc1
- inhibition at 0.5 h, 5 µM [1]: 27%

Compound: COc1cc(OC)c(C(=O)/C=C/c2ccc(/C=C/C(=O)c3c(OC)cc(OC)cc3OC)cc2)c(OC)c1
- inhibition at 0.5 h, 5 µM [1]: 66%
- EC50 [2]: 1800 nM

Compound: O=C(/C=C/c1cccc2ccccc12)c1ccc(C(=O)/C=C/c2cccc3ccccc23)cc1
- inhibition at 0.5 h, 5 µM [1]: 13%

Compound: COc1ccccc1C(=O)/C=C/c1ccc(/C=C/C(=O)c2ccccc2OC)cc1
- inhibition at 0.5 h, 5 µM [1]: 95%
- EC50 [2]: 1100 nM

Compound: O=C(/C=C/c1ccc2ccccc2c1)c1ccc(C(=O)/C=C/c2ccc3ccccc3c2)cc1
- inhibition at 0.5 h, 5 µM [1]: 7%

Compound: CN(C)c1ccc(/C=C/C(=O)c2ccc(C(=O)/C=C/c3ccc(N(C)C)c4ccccc34)cc2)c2ccccc12
- inhibition at 0.5 h, 5 µM [1]: 17%

Compound: COc1ccc(/C=C/C(=O)c2ccc(C(=O)/C=C/c3ccc(OC)cc3)cc2)cc1
- inhibition at 0.5 h, 5 µM [1]: 18%

Compound: COc1cc(OC)c(OC)cc1/C=C/C(=O)c1ccc(C(=O)/C=C/c2cc(OC)c(OC)cc2OC)cc1
- inhibition at 0.5 h, 5 µM [1]: 96%
- EC50 [2]: 300 nM

Compound: O=C(/C=C/c1ccc2c(c1)OCO2)c1ccc(C(=O)/C=C/c2ccc3c(c2)OCO3)cc1
- inhibition at 0.5 h, 5 µM [1]: 11%

Compound: O=C(O)c1ccc(C(=O)/C=C/c2ccc(/C=C/C(=O)c3ccc(C(=O)O)cc3)cc2)cc1
- inhibition at 0.5 h, 5 µM [1]: 0%

Compound: COc1ccc2[nH]cc(CCNC(=O)c3cc(=O)c4c(OCc5ccc(Br)cc5)cccc4o3)c2c1
- EC50 [3]: 31 nM
- EC50 [2]: 94 nM
- inhibition (INH) [4]: Active

Compound: COc1ccc(C(=O)/C=C/c2ccc(/C=C/C(=O)c3ccc(OC)c(OC)c3)cc2)cc1OC
- inhibition at 0.5 h, 5 µM [1]: 97%
- EC50 [2]: 800 nM

Compound: COc1cc(/C=C/C(=O)c2ccc(C(=O)/C=C/c3ccc(O)c(OC)c3)cc2)ccc1O
- inhibition at 0.5 h, 5 µM [1]: 0%

Compound: O=C1c2c(O)ccc(O)c2C(=O)c2c(NCCNCCO)ccc(NCCNCCO)c21 [MITOXANTRONE]
- IC50 [5]: 10 nM
- IC50 [6]: 26.6 nM

Compound: O=C(/C=C/c1ccc(/C=C/C(=O)c2ccc3ccccc3c2)cc1)c1ccc2ccccc2c1
- inhibition at 0.5 h, 5 µM [1]: 45%

Compound: CN(C)c1ccc(/C=C/C(=O)c2ccc(C(=O)/C=C/c3ccc(N(C)C)cc3)cc2)cc1
- inhibition at 0.5 h, 5 µM [1]: 34%

Compound: O=C(/C=C/c1ccc2nccnc2c1)c1ccc(C(=O)/C=C/c2ccc3nccnc3c2)cc1
- inhibition at 0.5 h, 5 µM [1]: 18%

Compound: COc1cc(OC)cc(C(=O)/C=C/c2ccc(/C=C/C(=O)c3cc(OC)cc(OC)c3)cc2)c1
- Activity [7]: Non-toxic
- inhibition at 0.5 h, 5 µM [1]: 78%
- EC50 [2]: 500 nM
- fold induction at 0.5 h [8]: 1.8
- inhibition (INH) [9]: Active
- EC50 [10]: 210 nM
- Emax at 0.5 h [11]: 72%
- IC50 [12]: 270 nM
- inhibition (INH) [13]: Not Active
- inhibition (INH) [14]: Not Active
- inhibition (INH) [4]: Not Active

Compound: COc1cc(OC)c(C(=O)/C=C/c2ccc(/C=C/C(=O)c3cc(OC)c(OC)cc3OC)cc2)cc1OC
- inhibition at 0.5 h, 5 µM [1]: 41%

Compound: O=C(/C=C/c1ccccc1)c1ccc(C(=O)/C=C/c2ccccc2)cc1
- inhibition at 0.5 h, 5 µM [1]: 13%

Compound: COc1ccc(OC)c(/C=C/C(=O)c2ccc(C(=O)/C=C/c3cc(OC)ccc3OC)cc2)c1
- inhibition at 0.5 h, 5 µM [1]: 96%
- EC50 [2]: 700 nM

Compound: O=C(/C=C/c1ccc(/C=C/C(=O)c2cccc3ccccc23)cc1)c1cccc2ccccc12
- inhibition at 0.5 h, 5 µM [1]: 23%

Compound: COc1cc(C(=O)/C=C/c2ccc(/C=C/C(=O)c3ccc(O)c(OC)c3)cc2)ccc1O
- inhibition at 0.5 h, 5 µM [1]: 28%

Compound: O=C(O)c1ccc(/C=C/C(=O)c2ccc(C(=O)/C=C/c3ccc(C(=O)O)cc3)cc2)cc1
- inhibition at 0.5 h, 5 µM [1]: 2%

Compound: COc1ccc(/C=C/C(=O)c2ccc(C(=O)/C=C/c3ccc(OC)c(OC)c3OC)cc2)c(OC)c1OC
- inhibition at 0.5 h, 5 µM [1]: 86%
- EC50 [2]: 1400 nM
